The subject of assay [1] is Staphylococcus aureus. The assay can be described thus: Antibacterial activity against […] Staphylococcus aureus EMRSA-15 after 18 hrs by MTT assay. The format is functional. In short, it runs like this: (§1)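 Strains grown on nutrient agar 24 h at 37 °C; inoculum 1 × 10⁶ cfu/mL in normal saline, set against 0.5 McFarland standard. Samples dissolved in DMSO, diluted in cation-adjusted Mueller-Hinton broth (Ca²⁺ 20 mg/L, Mg²⁺ 10 mg/L), starting 1024 mg/L, twofold serial broth microdilution; 37 °C, 18 h; MTT added, 20 min; MIC = lowest concentration without yellow-to-blue change.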
A general note: Formazan colour is commonly taken as a measure of viable cells.

The test system of assay [2] is Staphylococcus aureus. As to the kind of experiment: Antibacterial activity against […] Staphylococcus aureus EMRSA-16 after 18 hrs by MTT assay. The format is functional. In short, it runs like this: as §1
Assay [3] deals with Staphylococcus aureus. As to the kind of experiment: Antibacterial activity against […] Staphylococcus aureus ATCC 25923 after 18 hrs by MTT assay. The class given is functional. In short, it runs like this: as §1
The subject of assay [4] is Staphylococcus aureus. As to the kind of experiment: Antibacterial activity against MsrA macrolide-resistant Staphylococcus aureus RN4220 after 18 hrs by MTT assay. The format is functional. In short, it runs like this:
as §1

For assay [5], the system named is Staphylococcus aureus. As to the kind of experiment: Antibacterial activity against […] Staphylococcus aureus XU212 expressing TetK efflux pump after 18 hrs by MTT assay. The format is functional. In short, it runs like this:
as §1

Assay [6] relates to Staphylococcus aureus. The assay can be described thus: Antibacterial activity against […] Staphylococcus aureus SA1199B over expressing NorA MDR efflux pump after 18 hrs by MTT assay. The format is functional. In short, it runs like this: as §1
For assay [7], the system named is Staphylococcus aureus. As to the kind of experiment: […] activity against […] Staphylococcus aureus SA1199B over expressing NorA MDR efflux pump assessed as growth inhibition after 24 hrs using cell cultures pre-treated with compound for 24 hrs. The format is functional, organism-based. In short, it runs like this: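 MIC-plate wells from SA-1199B showing no growth sampled (10 μL) onto drug-free Mueller-Hinton agar, incubated 24 h; growth of colonies scored; bactericidal end point defined as ≥99.9% reduction versus starting inoculum. MBC plates themselves incubated 24 h at 37 °C before transfer.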

In brackets after ≈: the same amount, converted by molar mass. Activity calls are given as the source filed them. Where only a bound is given, the exact number is not on record here.

For `COc1c(O)ccc2oc3ccccc3c(=O)c12`, the MIC is 64 µg/mL (≈ 264 µM) with Staphylococcus aureus [1] (EMRSA-15, 18 h); 32 µg/mL (≈ 132 µM) with Staphylococcus aureus [2] (EMRSA-16, 18 h); 64 µg/mL (≈ 264 µM) against Staphylococcus aureus [3] (ATCC 25923, 18 h); 64 µg/mL (≈ 264 µM) in the assay on Staphylococcus aureus [4] (RN4220, 18 h); 128 µg/mL (≈ 528 µM) against Staphylococcus aureus [5] (XU212, 18 h); 64 µg/mL (≈ 264 µM) against Staphylococcus aureus [6].
Consider `COc1cc2c(=O)c3ccccc3oc2c(O)c1O`, for which the MIC was found to be 64 µg/mL (≈ 248 µM) in the assay on Staphylococcus aureus [1] (EMRSA-15, 18 h); 16 µg/mL (≈ 62 µM) with Staphylococcus aureus [2] (EMRSA-16, 18 h); 64 µg/mL (≈ 248 µM) in the assay with Staphylococcus aureus [3] (ATCC 25923, 18 h); 32 µg/mL (≈ 124 µM) in the assay on Staphylococcus aureus [4] (RN4220, 18 h); 16 µg/mL (≈ 62 µM) with Staphylococcus aureus [5] (XU212, 18 h); 32 µg/mL (≈ 124 µM) in the assay with Staphylococcus aureus [6].
Consider `COc1cc2c(=O)c3ccccc3oc2cc1O`, for which the minimum inhibitory concentration (MIC) against Staphylococcus aureus [1] (EMRSA-15, 18 h) was determined as 64 µg/mL (≈ 264 µM); with Staphylococcus aureus [2] (EMRSA-16, 18 h) it was 32 µg/mL (≈ 132 µM); in the assay with Staphylococcus aureus [3] (ATCC 25923, 18 h), 64 µg/mL (≈ 264 µM); with Staphylococcus aureus [4] (RN4220, 18 h) it was 64 µg/mL (≈ 264 µM); in the assay on Staphylococcus aureus [5] (XU212, 18 h) it was 64 µg/mL (≈ 264 µM); in the assay on Staphylococcus aureus [6], 64 µg/mL (≈ 264 µM).
Regarding `CC[C@H](/C=C/[C@@H](C)[C@H]1CC[C@H]2[C@@H]3CC=C4C[C@@H](O)CC[C@]4(C)[C@H]3CC[C@]12C)C(C)C`, the MIC result in the assay with Staphylococcus aureus [1], in the assay on Staphylococcus aureus [2], in the assay on Staphylococcus aureus [3], with Staphylococcus aureus [4], in the assay with Staphylococcus aureus [5] and with Staphylococcus aureus [6] was “inactive” throughout.
`CCCCC(C(=O)OC)[C@]12C(=O)[C@](CC=C(C)C)(C[C@H](CC=C(C)C)C1(C)C)C(=O)C(C(=O)CCC)=C2O` (some centres not stated): the MIC is 1 µg/mL (≈ 1.89 µM) in the assay with Staphylococcus aureus [1] (EMRSA-15, 18 h); 0.5 µg/mL (≈ 0.946 µM) against Staphylococcus aureus [2] (EMRSA-16, 18 h); 1 µg/mL (≈ 1.89 µM) in the assay with Staphylococcus aureus [3] (ATCC 25923, 18 h); 0.25 µg/mL (≈ 0.473 µM) in the assay with Staphylococcus aureus [4] (RN4220, 18 h); 0.25 µg/mL (≈ 0.473 µM) with Staphylococcus aureus [5] (XU212, 18 h); 2 µg/mL (≈ 3.78 µM) against Staphylococcus aureus [6]. Also, the “growth inhibition (GI)” value in the assay on Staphylococcus aureus [7] is “Active”.
`COc1cc(OC)c2c(=O)c3cccc(O)c3oc2c1`: the minimum inhibitory concentration (MIC) against Staphylococcus aureus [1] (EMRSA-15, 18 h) was > 512 µg/mL; with Staphylococcus aureus [2] (EMRSA-16, 18 h), 64 µg/mL (≈ 235 µM); in the assay on Staphylococcus aureus [3] (ATCC 25923, 18 h), 128 µg/mL (≈ 470 µM); against Staphylococcus aureus [4] (RN4220, 18 h), > 512 µg/mL; against Staphylococcus aureus [5] (XU212, 18 h), > 512 µg/mL; in the assay on Staphylococcus aureus [6] it was 64 µg/mL (≈ 235 µM).
In the case of `COc1cc2c(=O)c3ccccc3oc2c(O)c1OC`, the MIC in the assay with Staphylococcus aureus [1] (EMRSA-15, 18 h) was > 512 µg/mL; with Staphylococcus aureus [2] (EMRSA-16, 18 h), 64 µg/mL (≈ 235 µM); against Staphylococcus aureus [3] (ATCC 25923, 18 h) it was 128 µg/mL (≈ 470 µM); in the assay with Staphylococcus aureus [4] (RN4220, 18 h), > 512 µg/mL; in the assay on Staphylococcus aureus [5] (XU212, 18 h), 128 µg/mL (≈ 470 µM); against Staphylococcus aureus [6] it was 64 µg/mL (≈ 235 µM).
As to `CC[C@H](CC[C@@H](C)[C@H]1CC[C@H]2[C@@H]3CC=C4C[C@@H](O)CC[C@]4(C)[C@H]3CC[C@]12C)C(C)C`, the MIC result with Staphylococcus aureus [1], in the assay on Staphylococcus aureus [2], with Staphylococcus aureus [3], with Staphylococcus aureus [4], in the assay on Staphylococcus aureus [5] and in the assay with Staphylococcus aureus [6] was “inactive” throughout.
As for `COc1cc([C@@H]2Oc3c(OC)cc4c(=O)c5ccccc5oc4c3O[C@H]2CO)ccc1O`, the MIC against Staphylococcus aureus [1] (EMRSA-15, 18 h) was > 512 µg/mL; in the assay with Staphylococcus aureus [2] (EMRSA-16, 18 h) it was > 512 µg/mL; with Staphylococcus aureus [3] (ATCC 25923, 18 h), > 512 µg/mL; against Staphylococcus aureus [4] (RN4220, 18 h), > 512 µg/mL; in the assay on Staphylococcus aureus [5] (XU212, 18 h), > 512 µg/mL; in the assay with Staphylococcus aureus [6] it was > 512 µg/mL.
In the case of `CCn1cc(C(=O)O)c(=O)c2cc(F)c(N3CCNCC3)cc21` [NORFLOXACIN], the minimal inhibitory concentration (MIC) against Staphylococcus aureus [1] (EMRSA-15, 18 h) is 0.5 µg/mL (≈ 1.57 µM); in the assay with Staphylococcus aureus [2] (EMRSA-16, 18 h), 128 µg/mL (≈ 401 µM); with Staphylococcus aureus [3] (ATCC 25923, 18 h), 0.5 µg/mL (≈ 1.57 µM); against Staphylococcus aureus [4] (RN4220, 18 h) it was 0.5 µg/mL (≈ 1.57 µM); with Staphylococcus aureus [5] (XU212, 18 h), 8 µg/mL (≈ 25.1 µM); against Staphylococcus aureus [6], 32 µg/mL (≈ 100 µM).
As to `CC(C)[C@H](C)CC[C@@H](C)[C@H]1CC[C@H]2[C@@H]3CC=C4C[C@@H](O)CC[C@]4(C)[C@H]3CC[C@]12C`, the MIC result with Staphylococcus aureus [1], in the assay with Staphylococcus aureus [2], with Staphylococcus aureus [3], in the assay with Staphylococcus aureus [4], in the assay with Staphylococcus aureus [5] and with Staphylococcus aureus [6] was “inactive” throughout.

A word on the MIC: it is the smallest concentration in the dilution series that meets the test's criterion for growth inhibition.

The values are drawn from ChEMBL document CHEMBL3813629, “Antistaphylococcal Prenylated Acylphoroglucinol and Xanthones from Kielmeyera variabilis” (2016).
